Assay outcomes: PubChem, Johns Hopkins Ion Channel Center
MrgX1 agonist = agonists of human MrgX1 receptor | MrgX1-HEK293 cells, Fluo-4 calcium fluorescence, agonist mode; hits give high values | hit rate 0.44% among 310,000 | B-score at 10 µM | Q96LB2 | AID 588627;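 active means calcium response B-score plate-corrected fluorescence ratio at least 3 library SD, with starting fluorescence B-score inside 5 SD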
Target sequence (Q96LB2 whole entry, looked up): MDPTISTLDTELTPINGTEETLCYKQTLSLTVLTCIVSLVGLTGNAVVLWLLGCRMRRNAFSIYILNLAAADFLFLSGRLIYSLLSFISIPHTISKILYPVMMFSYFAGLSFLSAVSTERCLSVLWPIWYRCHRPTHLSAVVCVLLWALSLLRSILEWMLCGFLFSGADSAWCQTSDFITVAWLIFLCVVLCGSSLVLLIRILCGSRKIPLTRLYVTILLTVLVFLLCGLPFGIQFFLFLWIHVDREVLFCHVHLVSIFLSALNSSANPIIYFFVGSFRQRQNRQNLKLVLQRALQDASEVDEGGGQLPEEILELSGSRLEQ
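Material: HEK293 cells stably expressing human MrgX1 receptor | Quantity: 15,000 cells per well | Times: Cells plated overnight, dye loaded 0.5 h 37 °C, 0.5 h room temperature | Measured by: Kinetic Fluo-4 NW fluorescence of intracellular calcium | Control set: Positive and negative controls per plate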
MrgX1 antag = human MrgX1 receptor antagonism, primary screen. Q96LB2. MRGX1-HEK293 calcium flux, Fluo-4, BAM8-22 antagonism; hits give low values. B-score at 10 µM. hit rate 1.3% among 310,000;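 active means calcium-response B-score plate-corrected more than 3 library SD below zero, starting fluorescence within 5 deviations, no agonist response on first addition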;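 further: peak minus trough fluorescence over baseline after final BAM8-22 challenge near maximal dose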
RGS4 act = potentiators or activators of RGS4; HEK293 M3R/inducible RGS4, carbachol calcium flux Fluo4; hits give low values; AID 463111; hit rate 0.92% among 310,000; B-score at 10 µM;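 active means B-score of the integrated calcium signal more than 4 SD below the library mean, with starting fluorescence not abnormally high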;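 further: negative B-score means reduced calcium response which marks RGS4 activation or potentiation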
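System – HEK293 FlpIn-TREx cells, stable M3R, doxycycline-inducible RGS4 · Reagent – ECmax carbachol challenge · Times – compound preincubation 20 min at room temperature before agonist · Technique – Fluo4 fluorescence kinetic imaging of calcium · Measure – B score of integrated Fluo4 ratio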
MrgX1 PAM = human MrgX1 positive allosteric modulation, primary screen | MrgX1-HEK293, Fluo-4 calcium flux, FDSS; hits give high values | B-score at 10 µM | hit rate 0.63% among 310,000 | AID 588675;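 active means plate-corrected calcium response at least 3 library SD above typical, normal starting fluorescence, not activating the receptor alone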;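 further: compound read alongside a low EC10 to EC30 dose of BAM8-22 agonist; peak minus trough fluorescence over baseline measured at the second addition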
RGS4 block = human RGS4 inhibition. P49798. HEK293 M3R/RGS4 inducible, Fluo-4 calcium flux; hits give high values; triggered by carbachol at its EC20. B-score at 10 µM. hit rate 0.45% among 310,000;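 active means B-score, a plate-corrected calcium signal, over three deviations above library mean, with baseline fluorescence within five deviations of library mean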;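 further: RGS4 expression induced by doxycycline in cells with stable M3 receptor; B-score is computed from the integrated fluorescence ratio over baseline after carbachol; higher B-score means a larger calcium signal and so more RGS4 inhibition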
Target sequence (P49798 whole entry, looked up): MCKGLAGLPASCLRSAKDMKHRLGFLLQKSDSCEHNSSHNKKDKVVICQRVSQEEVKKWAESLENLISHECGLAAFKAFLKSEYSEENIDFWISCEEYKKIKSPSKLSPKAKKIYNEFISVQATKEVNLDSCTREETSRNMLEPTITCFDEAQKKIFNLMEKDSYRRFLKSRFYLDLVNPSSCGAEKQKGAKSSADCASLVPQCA
MrgX1 ant reconf = reconfirmed antagonist of human MrgX1 receptor signaling. remaining BAM8-22 calcium response % of control (hits give low values), % at 10 µM. MrgX1-HEK293, BAM8-22 calcium flux, Fluo-4; hits give low values. shares compounds with MrgX1 antag. hit rate 19% among 2,300;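 active means remaining agonist calcium response no higher than 100% minus 3 SD of agonist-only control wells, with starting fluorescence near control levels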;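 further: agonist BAM8-22 given at a near maximal EC90 to ECmax level; peak minus minimum fluorescence divided by baseline after agonist addition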
HEK293 Ca flux = counter-screen for MrgX1 antagonists: effect in parental HEK293 cells; shares compounds with MrgX1 antag; Fluo-4 calcium fluorescence, FDSS; fluorescence ratio F(max-min)/F0 at 10 µM; hit rate 2% among 4,000;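 active means duplicate-averaged calcium fluorescence ratio at least three times the standard deviation of buffer wells, a nonspecific response in parental cells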
HEK293 Ca counter = MrgX1 allosteric activator counter-screen hit in parental HEK293 cells; shares compounds with MrgX1 antag; parental HEK293 calcium flux, Fluo-4 fluorescence ratio; hits give high values; fluorescence ratio F(max-min)/F0 at 10 µM; hit rate 0.4% among 4,000; AID 624114;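 active means calcium fluorescence ratio, averaged over duplicates, at least 3 SD of the buffer-well ratio, meaning a nonspecific response in receptor-free cells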;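 further: untransfected parental HEK293 lacking MrgX1 used as counterscreen for MrgX1 allosteric activators; fluorescence change taken during the second addition on a kinetic imager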
HEK293 Ca cntr2 = counter-screen for MrgX1 activators: effect in parental HEK293 cells; hit rate 8.7% among 4,000; shares compounds with MrgX1 antag; AID 624115; Fluo-4 calcium fluorescence (FDSS); hits give high values; fluorescence ratio F(max-min)/F0 at 10 µM;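 active means calcium fluorescence ratio at least three times the spread of buffer wells, meaning a non-specific response in parental cells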
Starred values were filed as active, the others as inactive; i = inactive; . = no result shown. The list is not random: actives were taken first. Their share in the collection is about 3.5%.

SMILES	MrgX1 agonist	MrgX1 antag	RGS4 act	MrgX1 PAM	RGS4 block	MrgX1 ant reconf	HEK293 Ca flux	HEK293 Ca counter	HEK293 Ca cntr2
COc1ccccc1NC(=O)c1cc2c(s1)-c1ccccc1S(=O)(=O)C2	i	i	i	i	i	.	.	.	.
O=C(N/N=C\c1c(O)ccc2ccccc12)c1ccc(O)cc1	i	i	i	i	i	.	.	.	.
Nc1c(C(=O)Nc2ccccc2F)sc2nc(-c3ccco3)ccc12	i	-5.3*	i	i	i	78%*	i	i	i
Cc1ccc(NC(=O)c2cc3cc(OC(F)(F)F)ccc3[nH]2)cc1	i	i	i	i	i	.	.	.	.
CCC(C)c1ccc(OCc2ccc(C(=O)OC)o2)cc1 (centres undefined)	i	i	i	i	i	.	.	.	.
CN1CC(=O)N/C1=N\C(=O)Nc1ccc(O)cc1	i	i	i	i	i	.	.	.	.
COc1ccc(C(=O)N(C)Cc2ccccn2)cc1OC1CCN(C(C)C)CC1	i	-5.2*	i	i	i	i	i	i	i
COc1ccc(-c2nnc(SCc3ccccn3)n2C)cc1	i	i	i	i	i	.	.	.	.
COc1ccc(-n2c(Cc3cccn3C)nnc2SCC(=O)Nc2ccc(C)c(Cl)c2)cc1	i	-4.8*	i	i	i	i	i	i	i
CCNC(=S)Nc1ccc(Cl)cc1	i	-6*	i	i	i	i	i	i	i
Nc1nc(N)c(Cc2ccc(Cl)cc2Cl)c(N)n1	i	-4.8*	i	i	i	71%*	i	i	i
CCN1C(=O)c2cccc3c(S(=O)(=O)Nc4ccncc4)ccc1c23	i	i	i	i	i	.	.	.	.
CCc1c(C)sc(NC(=O)c2ccoc2C)c1C(N)=O	i	-5.9*	i	i	i	i	i	i	i
NC(=O)c1cnn2c(C(F)(F)F)cc(-c3ccccc3)nc12	i	i	i	i	i	.	.	.	.
Cc1ccc(NC(=O)CCN2C(=O)CSC2=O)c(C)c1	i	-4.6*	i	i	i	i	i	i	i
COCCN1C(=O)N[C@@H](c2cccc(C(F)(F)F)c2)[C@H](C(=O)OC)[C@H]1C	i	i	i	i	i	.	.	.	.
CCOC(=O)c1sc(N/N=C/c2ccccc2)nc1C	i	i	i	i	i	.	.	.	.
Cc1ccc(C(=O)CSc2nnc(-c3ccco3)n2C)cc1	i	i	i	i	i	.	.	.	.
CCN(CC)c1ccc(S(=O)(=O)N2CCOCC2)cc1NC(=O)CN1C(=O)NC2(CCC(C)CC2)C1=O (centres undefined)	i	i	i	i	i	.	.	.	.
COC(=O)C(Cc1c[nH]c2ccccc12)N1CCS(=O)(=O)CC1 (centres undefined)	i	-5.7*	i	i	i	i	i	i	i
O=C(c1cc(-c2ccc(Cl)cc2Cl)on1)N1CCCC1	i	i	i	i	i	.	.	.	.
CCOc1ccc(/C=C/C(=O)c2c(O)cc(C)oc2=O)cc1	i	i	i	i	i	.	.	.	.
COc1ccc(C)cc1NC(=O)CCN1CC(C)OC(C)C1 (centres undefined)	i	-5.1*	i	i	i	i	i	i	i
O=C(O)c1cccc(Nc2nc(Nc3ccccc3)nc(N3CCCC3)n2)c1	i	i	i	i	i	.	.	.	.
Cc1ccc(-c2ccccc2)n1-c1ccc(C(=O)O)cc1	i	-4.6*	i	i	i	78%*	i	i	i
SMILES	MrgX1 agonist	MrgX1 antag	RGS4 act	MrgX1 PAM	RGS4 block	MrgX1 ant reconf	HEK293 Ca flux	HEK293 Ca counter	HEK293 Ca cntr2
NC(=O)C1CCN(CC(=O)Nc2cccc(C(=O)Nc3cccc(C(F)(F)F)c3)c2)CC1	i	-7*	i	i	i	84%*	i	i	i
COc1ccc(CCn2c(S)nc3ccccc3c2=O)cc1	i	i	i	i	i	.	.	.	.
Cc1ccc(NC(=O)CN2C(=O)COc3ccc(S(=O)(=O)N4CCOCC4)cc32)cc1N(C)C	i	i	i	i	i	.	.	.	.
Cc1ccc(S(=O)(=O)N2CCN(C(=O)c3ccnn3C)CC2)cc1C	i	-5.7*	i	i	i	i	i	i	i
CCc1c(C)c2c(C)nn(-c3ccccc3)c2[nH]c1=O	i	-4.6*	i	i	i	85%*	i	i	i
CC1CC(C)CN(S(=O)(=O)c2ccc(NC(=S)NC(=O)c3ccccc3)cc2)C1 (centres undefined)	i	i	i	i	i	.	.	.	.
CN(C)CCCSc1nc2ccccc2s1	i	-7.1*	i	i	i	69%*	i	i	i
Cc1cc(C)n(-c2nnc(C)n2N)n1	i	-5.9*	i	i	i	85%*	i	i	i
Cc1cc(=O)oc2c3c(cc(OCC(=O)NCc4ccncc4)c12)OC(C)(C)CC3	i	-4.9*	i	i	i	76%*	i	i	i
Cc1ccnn1CC(=O)N/N=C/c1cn[nH]c1-c1ccccc1	i	i	i	i	i	.	.	.	.
COc1cccc(COc2ccc3c(C)c(Cc4ccccc4)c(=O)oc3c2)c1	i	-6.3*	i	i	i	i	i	i	i
CCCC[C@@H]1CNC(=O)C(=O)N1CC(C)(C)C	i	-7.2*	i	i	i	i	i	i	i
CCC(=O)Nc1nc(N)n(-c2ccccc2)n1	i	-6.9*	i	i	i	i	i	i	i
COc1ccc(/C=C/C(=O)OC(C)CN2CCCCC2)cc1 (centres undefined)	i	i	i	i	i	.	.	.	.
